Measured values reported in PMC3553949 (Nucleic Acids Research, 2012).
“Also recorded” adds a separate entry of the source. Blank lines part the entries; values can stand above or below the molecule they belong to. Non-standard residues stand in square brackets, D forms with d. No end group written: not given here. pT = C[C@@H](OP(=O)(O)O)[C@H](N)C(=O)O

How the values were obtained:
NIPP1 FHA domain = NIPP1 FHA domain (Homo sapiens, UniProt Q12972); test: NMR titration; assay type: binding
In short: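 ¹⁵N-labelled NIPP1 FHA domain was expressed in E. coli grown in M9 with ¹⁵NH₄Cl, His₆-MBP tag removed by TEV, and purified by size exclusion. The domain (0.1 mM) in 20 mM BisTris pH 6.3, 50 mM NaCl, 5 mM DTT was titrated with increasing mouse EZH2 dodecapeptide concentrations at 298 K (500 MHz, 2D ¹H,¹⁵N HSQC). Kd came from nonlinear fitting of CSP versus peptide concentration.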

[1] = tested on: EZH2-FHA interaction (EGFP-EZH2 / GST-FHA of NIPP1); test: Competition GST pull-down of EGFP-EZH2 with EZH2 dodecapeptides; assay type: binding; conditions: 1 mM of the indicated EZH2 dodecapeptides
NIPP1-FHA domain = test: GST pull-down of EGFP-EZH2 TP mutants with GST-FHA; assay type: binding; conditions: Thr to Ala mutants, n = 4
In short: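 Mouse EZH2 Thr→Ala mutants were made by site-directed mutagenesis in an EGFP-IRES-puro vector and transfected with Jetprime. Lysis buffers contained NaF, leupeptin, PMSF and benzamidine.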

endogenous NIPP1 = test: Co-immunoprecipitation of EZH2 fusions with endogenous NIPP1; assay type: binding; conditions: HEK293T cell lysates
EGFP-EZH2 [2] = test: In vitro phosphorylation of EGFP-EZH2 by cyclinA/CDK2; assay type: biochemical, mouse; conditions: autoradiography, γ32P-ATP, cyclinA/CDK2, 60 min, 30°C
In short: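 Purified EGFP-tagged mouse EZH2 was incubated 60 min at 30°C with recombinant cyclinA/CDK2 (bacterially expressed). Buffer: 20 mM Tris/HCl pH 7.5, 2 mM DTT, 0.1 mg/ml BSA, 2 mM MgAc, 100 µM ATP, with or without γ³²P-ATP.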

EGFP-EZH2 [3] = test: Phosphorylation status of EGFP-EZH2 TP mutants in cells; assay type: cell-based, mouse; conditions: EGFP-EZH2 mutant from cells, immunoblot
In short: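 EGFP-tagged mouse EZH2 variants (EGFP alone as control) were expressed in cells and isolated by EGFP trap. Elution used 0.2 M glycine pH 2.5 for 90 s, immediately neutralised with 1 M Tris pH 10.8. Eluates were immunoblotted with a pan-phospho-Thr-Pro antibody and an affinity-purified phospho-Thr416 (pTP5) antibody. Blots were visualised by ECL and quantified by densitometry.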

PP1 = PP1 associated with immunoprecipitated EGFP-EZH2; assay type: binding; conditions: HEK293T cell lysates, immunoblot
In short: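 EGFP-EZH2 (wild-type or TP5 mutant; EGFP-βgal control) was transiently expressed in HEK293T cells and immunoprecipitated from lysates. Lysis buffers contained 20 mM NaF, 5 µM leupeptin, 0.5 mM PMSF and 0.5 mM benzamidine. Co-precipitated PP1 was detected by immunoblotting with ECL.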

EED, SUZ12 and RbAp48 = test: PRC2 components in immunoprecipitated EGFP-EZH2 complexes; assay type: binding; conditions: immunoblot, Supplementary Figure S5
EGFP-EZH2 [4] = assay type: cell-based, mouse; conditions: 100 µM roscovitine, 2 h preincubation, HEK293T cells
In short: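 HEK293T cells were transfected (Jetprime) with EGFP-tagged mouse EZH2, then preincubated with the CDK inhibitor roscovitine before lysis. EGFP-EZH2 was probed by immunoblot with a rabbit antibody raised against the Thr416-phosphorylated peptide (residues 410–421) coupled to KLH. The antibody was affinity-purified on non-phospho and phospho-peptide–BSA columns. Detection was by ECL imaging.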

EZH2, EED and SUZ12 = test: EGFP trap of EGFP-NIPP1 and co-precipitation of core PRC2 components; assay type: binding; conditions: EGFP-NIPP1 WT or FHAm, HEK293T cell lysates
In short: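 EGFP-NIPP1 is expressed in HEK293T cells by plasmid transfection (Jetprime) and captured by EGFP trap from lysates. Lysis buffer contains 20 mM NaF, 5 µM leupeptin, 0.5 mM PMSF and 0.5 mM benzamidine. Co-precipitated proteins are detected by immunoblotting, using anti-EZH2 (AC-22), an in-house rabbit anti-EED raised against His-EED, and anti-SUZ12 (3C1.2).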

EGFP-EZH2 [5] = test: In vitro dephosphorylation of EGFP-EZH2 by PP1; assay type: biochemical, mouse
In short: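 Mouse EGFP-EZH2 is expressed in HEK293T cells and isolated by immunoprecipitation or EGFP trap. It is incubated 30 min at 30°C in 50 mM Tris/HCl pH 7.5, 1 mM DTT, 0.1 mg/ml BSA with one of: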

[6] = molecular target: NIPP1 FHA domain (15N-labelled, for NMR); test: NMR titration

binding of purified FHA domain to EZH2-derived dodecapeptide (NIPP1 FHA domain; summary in Discussion): interacts rather poorly
Molecule: ANSRCQ(p)TPIKMK [pTP5]
saturation of binding (NIPP1 FHA domain; 10-fold molar excess of the peptide): Saturation was not achieved even after a 10-fold molar excess of the peptide | EZH2-FHA interaction in presence of peptide [1]: decreased EZH2-FHA interaction

binding of EZH2 TP mutant to GST-FHA (NIPP1-FHA domain): complete loss of binding
Molecule: EZH2-mTP5: EZH2 with Thr416 (TP5) mutated to Ala
co-immunoprecipitation with endogenous NIPP1 (endogenous NIPP1): no longer co-immunoprecipitated with endogenous NIPP1 | in vitro phosphorylation of EZH2 by CDK2 (EGFP-EZH2 [2]): moderately reduced | pTP5 signal (EGFP-EZH2 [3]): not detected | associated PP1 (PP1): contained the same amount of PP1 | abundance of EED, SUZ12 and RbAp48 in complex (EED, SUZ12 and RbAp48): equally abundant

Molecule: EZH2-WT: EGFP- or Dam-tagged wild-type mouse EZH2
associated PP1 (PP1): contained the same amount of PP1 | abundance of EED, SUZ12 and RbAp48 in complex (EED, SUZ12 and RbAp48): equally abundant

Molecule: CC[C@H](CO)Nc1nc(NCc2ccccc2)c2ncn(C(C)C)c2n1 [roscovitine]
binding of EGFP-EZH2 to GST-FHA (EGFP-EZH2 [4]): abolished | detection of EGFP-EZH2 by pTP5 antibody (EGFP-EZH2 [4]): not detected

B1: EGFP-NIPP1: ectopically expressed EGFP-NIPP1 wild-type (protein)
chain: MAAAANSGSSLPLFDCPTWAGKPPPGLHLDVVKGDKLIEKLIIDEKKYYLFGRNPDLCDFTIDHQSCSRVHAALVYHKHLKRVFLIDLNSTHGTFLGHIRLEPHKPQQIPIDSTVSFGASTRAYTLREKPQTLPSAVKGDEKMGGEDDELKGLLGLPEEETELDNLTEFNTAHNKRISTLTIEEGNLDIQRPKRKRKNSRVTFSEDDEIINPEDVDPSVGRFRNMVQTAVVPVKKKRVEGPGSLGLEESGSRRMQNFAFSGGLYGGLPPTHSEAGSQPHGIHGTALIGGLPMPYPNLAPDVDLTPVVPSAVNMNPAPNPAVYNPEAVNEPKKKKYAKEAWPGKKPTPSLLI
modifications: left off: EGFP, end not stated, kept
co-precipitation of PRC2 components (EZH2, EED and SUZ12): Both EZH2 and EED co-precipitated; also recorded: SUZ12, which interacts directly with EZH2 but not with EED ([19]), only co-precipitated with the WT NIPP1 fusion

B2: FHA mutant: EGFP-NIPP1 with mutated FHA domain (protein)
chain: MAAAANSGSSLPLFDCPTWAGKPPPGLHLDVVKGDKLIEKLIIDEKKYYLFGRNPDLCDFTIDHQSCAAAAAALVYHKHLKRVFLIDLNSTHGTFLGHIRLEPHKPQQIPIDSTVSFGASTRAYTLREKPQTLPSAVKGDEKMGGEDDELKGLLGLPEEETELDNLTEFNTAHNKRISTLTIEEGNLDIQRPKRKRKNSRVTFSEDDEIINPEDVDPSVGRFRNMVQTAVVPVKKKRVEGPGSLGLEESGSRRMQNFAFSGGLYGGLPPTHSEAGSQPHGIHGTALIGGLPMPYPNLAPDVDLTPVVPSAVNMNPAPNPAVYNPEAVNEPKKKKYAKEAWPGKKPTPSLLI
modifications: left off: EGFP, end not stated, kept
co-precipitation of PRC2 components (EZH2, EED and SUZ12): only EED co-sedimented

B3: NIPP1: recombinant His-NIPP1, or immunoprecipitated EGFP-NIPP1/PP1 complex (protein, UniProt Q12972 1-351, looked up)
Nuclear inhibitor of protein …: MAAAANSGSSLPLFDCPTWAGKPPPGLHLDVVKGDKLIEKLIIDEKKYYLFGRNPDLCDFTIDHQSCSRVHAALVYHKHLKRVFLIDLNSTHGTFLGHIRLEPHKPQQIPIDSTVSFGASTRAYTLREKPQTLPSAVKGDEKMGGEDDELKGLLGLPEEETELDNLTEFNTAHNKRISTLTIEEGNLDIQRPKRKRKNSRVTFSEDDEIINPEDVDPSVGRFRNMVQTAVVPVKKKRVEGPGSLGLEESGSRRMQNFAFSGGLYGGLPPTHSEAGSQPHGIHGTALIGGLPMPYPNLAPDVDLTPVVPSAVNMNPAPNPAVYNPEAVNEPKKKKYAKEAWPGKKPTPSLLI
modifications: His tag
effect on PP1-mediated dephosphorylation of EGFP-EZH2 (EGFP-EZH2 [5]; 500 nM PP1, recombinant His-NIPP1 4.5 µM to 55 nM): abolished | dephosphorylation of EGFP-EZH2 by immunoprecipitated NIPP1/PP1 (EGFP-EZH2 [5]; after pretreatment with trypsin): the immunoprecipitate dephosphorylated EGFP-EZH2 | dephosphorylation of EGFP-EZH2 by immunoprecipitated NIPP1/PP1 (EGFP-EZH2 [5]; without trypsin pretreatment, co-precipitated PP1 present): not dephosphorylated

Kd [6]: 1.9 mM
B4: EZH2 410-421 peptide, phosphorylated at Thr416 (pTP5) (peptide)
peptide: ANSRCQ[pT]PIKMK
